# The list is not random: actives were taken first. Their share in the collection is about 2.4%.
# MOR-DOR ag-1: agonists of human mu-delta opioid receptor heterodimerization; activation, % at 9.3 µM; 340,000 compounds, 0.3% hits; cells, OPRM1-OPRD1 heterodimerization, luminescence; AID 504326; P35372+P41143
# MC4R ag barr: human MC4R agonism via beta-arrestin; P32245; U2OS MC4R beta-arrestin complementation, luminescence; percent of melanotan II response, DMSO zero; activation, % at 8.9 µM; 360,000 compounds, 0.98% hits; AID 540308;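 active = activation above a per-plate cutoff, the mean activation of sample wells on that plate plus 3 SD, cut at about 8% in these data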
# HTR5A ag ctr: HTR5A agonism, opioid heterodimer counter-screen; P47898; HTR5A agonist assay, luminescence, cell-based; activation, % at 9.3 µM; 340,000 compounds, 0.61% hits; AID 504692; in the data active = activation mostly above about 9.5%, no sharp cut-off; inactive = mostly below about 7.6%
# Target sequence (P47898 whole entry, looked up): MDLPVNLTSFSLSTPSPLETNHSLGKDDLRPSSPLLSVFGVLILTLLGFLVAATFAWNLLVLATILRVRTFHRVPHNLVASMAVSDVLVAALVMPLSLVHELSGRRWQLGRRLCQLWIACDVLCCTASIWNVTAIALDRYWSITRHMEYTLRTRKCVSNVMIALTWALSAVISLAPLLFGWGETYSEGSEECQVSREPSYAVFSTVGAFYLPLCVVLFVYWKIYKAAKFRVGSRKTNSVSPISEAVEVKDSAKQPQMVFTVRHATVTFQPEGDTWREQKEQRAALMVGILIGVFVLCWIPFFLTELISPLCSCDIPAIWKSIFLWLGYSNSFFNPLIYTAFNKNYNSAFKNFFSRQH
# MC4R antagonist: blocks human MC4R cAMP signaling. P32245. MC4R-expressing cells, MTII-stimulated cAMP, LANCE TR-FRET. inhibition, % at 6.5 µM. 360,000 compounds, 0.48% hits. AID 540295;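 active = inhibition above its plate's cutoff, the mean of tested wells on that plate plus 3 SD, cut at about 29% in these data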
#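 Material: human MC4R-expressing U2OS cells. Probe or stimulus: Melanotan II challenge. Dosing: 6.5 µM single dose. Times: 30-min compound, 1-h challenge, 1-h detection, room temperature. Technique: TR-FRET with Eu-cAMP and labeled anti-cAMP, 671 nm. Replication: singlicate.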
# MOR-DOR inv ag: inverse agonists of human mu-delta opioid receptor heterodimerization; P35372+P41143; cell-based MOR-DOR heterodimer luminescence, inverse agonism; inhibition, % at 9.3 µM; 340,000 compounds, 0.21% hits; in the data active = inhibition above about 22%, passing the limit was not always enough
# HTR5A inv ag: HTR5A inverse agonism, opioid heterodimer counter-screen | HTR5A cell line, luminescence | inhibition, % at 9.3 µM | 340,000 compounds, 0.083% hits; in the data active = inhibition mostly above about 23%, no sharp cut-off; inactive = mostly below about 18%
# MOR-DOR ag-2: promotes OPRM1-OPRD1 heterodimerization in HTR5A counter-screen; U2OS counter-screen cells, complementation luminescence, 3 h; 800 compounds, 13% hits; shares compounds with HTR5A ag ctr; activation, % at 9.3 µM
# HTR5A ag conf: HTR5A (human) agonism, confirmation; shares compounds with HTR5A ag ctr; HTR5A agonist cell assay, luminescence; activation, % at 9.3 µM; 800 compounds, 17% hits; AID 504915; in the data active = activation above about 17%
# Hits are given with their value; - = inactive; . = not tested or not shown. Cut-off read from the data, not from the text of the source, unless noted: active = activation above about 18%; inactive = the rest.
SMILES,MOR-DOR ag-1,MC4R ag barr,HTR5A ag ctr,MC4R antagonist,MOR-DOR inv ag,HTR5A inv ag,MOR-DOR ag-2,HTR5A ag conf
COc1ccc(C)cc1NC(=O)CSc1nnc(-c2ccc(Br)cc2)o1,-,-,22,-,-,-,-,-
CCOC1Cc2ccccc2N(C(N)=O)c2ccccc21 (stereo not drawn),-,-,-,-,-,-,.,.
CC1Cc2ccccc2N1C(=O)COC(=O)c1ccc(Cl)c(S(=O)(=O)N2CCOCC2)c1 (stereo not drawn),-,-,24,-,-,-,-,-
C#CC(=O)CC1(CN(Cc2ccccc2)C(=O)OC(C)(C)C)CCCCC1,-,-,17,-,-,-,34,-
Cc1cccc2cc(CNCC3CCCO3)c(Cl)nc12 (stereo not drawn),-,-,15,-,-,-,-,-
COc1cccc(N=C(N)N=C(N)N)c1,-,-,16,-,-,-,-,-
Fc1ccccc1CNCC1CCCO1 (stereo not drawn),-,-,-,-,-,-,.,.
CC1Cc2ccccc2N1C(=O)Cn1nc(C(=O)O)c2ccccc2c1=O (stereo not drawn),-,-,63,-,-,-,-,-
CC(C)(C)C1CCc2onc(C(=O)NC3CCCC3)c2C1 (stereo not drawn),-,-,-,-,-,-,.,.
COc1cc(CNCCc2ccccc2)cc(Br)c1OCC(=O)Nc1ccccc1C,-,8.6,18,-,-,-,-,-
O=C1C2ON(c3ccccc3)C(c3ccncc3)C2C(=O)N1c1ccc(N2CCOCC2)cc1 (stereo not drawn),-,-,20,-,-,-,-,-
CCCc1nnc(NC(=O)c2c(O)c3c([nH]c2=O)CCCC3)s1,-,-,16,-,-,-,-,-
Cc1ccc(N(CC(=O)N2CCCCCC2)S(C)(=O)=O)c(C)c1,.,-,.,-,.,.,.,.
FC(F)Sc1ccc(NC(=S)NCc2ccccc2)cc1,-,-,-,-,-,-,.,.
Cc1ccc(NC(=O)CCNC(=O)N2CC(=O)Nc3ccccc32)cc1Cl,.,-,.,-,.,.,.,.
O=C(/C=C/c1ccc(S(=O)(=O)N2CCOCC2)cc1)NCCCn1ccnc1,-,-,-,-,-,-,.,.
Cc1cc(=O)n(CC(=O)NC2CC2)c2c1c(C)nn2-c1ccccc1,-,-,-,-,-,-,.,.
COc1ccc(C(=O)CC(=O)C(=O)NCCc2cccc(C)c2)cc1,-,-,16,-,-,-,-,-
CC1Cc2ccccc2N1C(=O)COC(=O)c1c2c(nc3ccccc13)CCCCC2 (stereo not drawn),-,-,22,-,-,-,-,-
